Columns and labels:
[1] = tested on: Homo sapiens; assay: Hepatotoxicity in patients assessed as three times increase in upper limit of normal bilirubin level at 200 mg, po bid for 72 days; format: toxicity, organism-based; conditions: in vivo, 1728 h
Procedure, shortened: (§1)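 Retrospective cohort at one hospital, 2006–2008. Patients received ≥7 days of oral voriconazole treatment for possible, probable or proven invasive fungal infection, with baseline and follow-up liver enzymes available; prophylaxis use was excluded. Groups were fixed 200 mg twice daily (n = 25) or weight-based 4 mg/kg twice daily after day 1 (n = 84). Read-out was number (%) of patients with a value >5× baseline or >3× ULN.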

[2] = tested on: Homo sapiens; assay: Hepatotoxicity in patient assessed as three times increase in upper limit of normal AST level at 297.3 mg, po bid for 76.1 days; format: toxicity, organism-based; conditions: in vivo, 1826.4 h; procedure, shortened: as §1
[3] = tested on: Homo sapiens; assay: Hepatotoxicity in patients assessed as three times increase in upper limit of normal bilirubin level at 297.3 mg, po bid for 76.1 days; format: toxicity, organism-based; conditions: in vivo, 1826.4 h; procedure, shortened: as §1
[4] = tested on: Homo sapiens; assay: Toxicity in patient assessed as visual disturbance at 297.3 mg, po bid for 76.1 days; format: organism-based; conditions: in vivo, 1826.4 h
Procedure, shortened: (§2)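 Retrospective chart review of the same cohort: adults on ≥7 days of oral voriconazole treatment, either fixed 200 mg twice daily (n = 25) or weight-based dosing (n = 84). Visual disturbances were taken from the medical records as a secondary adverse-event endpoint and given as number (%) of patients per group.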

[5] = tested on: Homo sapiens; assay: Hepatotoxicity in patient assessed as three times increase in upper limit of normal ALT level at 200 mg, po bid for 72 days; format: toxicity, organism-based; conditions: in vivo, 1728 h; procedure, shortened: as §1
[6] = tested on: Homo sapiens; assay: Hepatotoxicity in patients assessed as five times increase in baseline bilirubin level at 297.3 mg, po bid for 76.1 days; format: toxicity, organism-based; conditions: in vivo, 1826.4 h; procedure, shortened: as §1
[7] = tested on: Homo sapiens; assay: Hepatotoxicity in patients assessed as five times increase in baseline bilirubin level at 200 mg, po bid for 72 days; format: toxicity, organism-based; conditions: in vivo, 1728 h; procedure, shortened: as §1
[8] = tested on: Homo sapiens; assay: Hepatotoxicity in patient assessed as three times increase in upper limit of normal […] level at 297.3 mg, po bid for 76.1 days; format: toxicity, organism-based; conditions: in vivo, 1826.4 h; procedure, shortened: as §1
[9] = tested on: Homo sapiens; assay: Hepatotoxicity in patient assessed as five times increase in baseline […] level at 297.3 mg, po bid for 76.1 days; format: toxicity, organism-based; conditions: in vivo, 1826.4 h; procedure, shortened: as §1
[10] = tested on: Homo sapiens; assay: Hepatotoxicity in patient assessed as five times increase in baseline ALP level at 200 mg, po bid for 72 days; format: toxicity, organism-based; conditions: in vivo, 1728 h; procedure, shortened: as §1
[11] = tested on: Homo sapiens; assay: Toxicity in patient assessed as visual disturbance at 200 mg, po bid for 72 days; format: organism-based; conditions: in vivo, 1728 h; procedure, shortened: as §2
[12] = tested on: Homo sapiens; assay: Hepatotoxicity in patient assessed as three times increase in upper limit of normal […] level at 200 mg, po bid for 72 days; format: toxicity, organism-based; conditions: in vivo, 1728 h; procedure, shortened: as §1
[13] = tested on: Homo sapiens; assay: Hepatotoxicity in patient assessed as five times increase in baseline ALT level at 200 mg, po bid for 72 days; format: toxicity, organism-based; conditions: in vivo, 1728 h; procedure, shortened: as §1
[14] = tested on: Homo sapiens; assay: Hepatotoxicity in patient assessed as five times increase in baseline ALT level at 297.3 mg, po bid for 76.1 days; format: toxicity, organism-based; conditions: in vivo, 1826.4 h; procedure, shortened: as §1
[15] = tested on: Homo sapiens; assay: Hepatotoxicity in patient assessed as three times increase in upper limit of normal AST level at 200 mg, po bid for 72 days; format: toxicity, organism-based; conditions: in vivo, 1728 h; procedure, shortened: as §1
[16] = tested on: Homo sapiens; assay: Toxicity in patients assessed as adverse event at 297.3 mg, po bid for 76.1 days; format: organism-based; conditions: in vivo, 1826.4 h
Procedure, shortened: (§3)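 Same retrospective cohort (fixed 200 mg twice daily, n = 25, versus weight-based oral dosing, n = 84; ≥7 days of treatment). The outcome was voriconazole discontinuation that the practitioner attributed to an adverse drug event, taken from the medical records. Counts and % per group were compared between groups.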

[17] = tested on: Homo sapiens; assay: Hepatotoxicity in patient assessed as three times increase in upper limit of normal ALT level at 297.3 mg, po bid for 76.1 days; format: toxicity, organism-based; conditions: in vivo, 1826.4 h; procedure, shortened: as §1
[18] = tested on: Homo sapiens; assay: Hepatotoxicity in patient assessed as five times increase in baseline AST level at 200 mg, po bid for 72 days; format: toxicity, organism-based; conditions: in vivo, 1728 h; procedure, shortened: as §1
[19] = tested on: Homo sapiens; assay: Hepatotoxicity in patient assessed as five times increase in baseline AST level at 297.3 mg, po bid for 76.1 days; format: toxicity, organism-based; conditions: in vivo, 1826.4 h; procedure, shortened: as §1
[20] = tested on: Homo sapiens; assay: Toxicity in patients assessed as adverse event at 200 mg, po bid for 72 days; format: organism-based; conditions: in vivo, 1728 h; procedure, shortened: as §3

SMILES: C[C@@H](c1ncncc1F)[C@](O)(Cn1cncn1)c1ccc(F)cc1F [VORICONAZOLE]
- Activity [1]: 16%
- Activity [2]: 20.2%
- Activity [3]: 6%
- Activity [4]: 3.6%
- Activity [5]: 12%
- Activity [6]: 3.6%
- Activity [7]: 12%
- Activity [8]: 11.9%
- Activity [9]: 3.6%
- Activity [10]: 4%
- Activity [11]: 4%
- Activity [12]: 32%
- Activity [13]: 24%
- Activity [14]: 13.1%
- Activity [15]: 16%
- Activity [16]: 16.9%
- Activity [17]: 15.5%
- Activity [18]: 12%
- Activity [19]: 15.5%
- Activity [20]: 0%
